test system: Huh-7.5 HCV J6/JFH-1 infection, RT-qPCR viral RNA, 48 h; experiment: HCV infectivity inhibition in Huh-7.5 cells, late-stage follow-up, counter-screen for HCV core dimerization inhibitor project, cell-based, RT-qPCR viral RNA, J6/JFH-1, powder samples (AID 651575)
Summary of the method: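 System – Huh-7.5 cells infected with HCV genotype 2a J6/JFH-1 · Probe or stimulus – J6/JFH-1 HCV co-added with compound · Incubation – 24 h infection with compound, then 48 h compound · Technique – Taqman real-time RT-qPCR of HCV RNA, Ct values · Read-out basis – IC50 from four-parameter variable-slope fit of percent inhibition, total-RNA-normalized · Replicates – triplicates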

| Compound | IC50 [nM] |
| --- | --- |
| Cc1ccc(Cc2c(C)nc3nc(SCC(=O)NCCN4CCCN(S(=O)(=O)c5ccccc5)CC4)nn3c2C)cc1 | 665 |
| Cc1ccc(Cc2c(C)nc3nc(SCC(=O)NCCN4CCCCCC4)nn3c2C)cc1 | 191 |
| Cc1ccc(Cc2c(CCc3ccccc3)nc3nc(SC(Cc4ccccc4)C(=O)NCCN4CCOCC4)nn3c2C)cc1 (centres undefined) | 286 |
| Cc1ccc(Cc2c(C)nc3nc(SCC(=O)NCCN4CCOCC4)nn3c2C)cc1 | 312 |
| Cc1ccc(Cc2c(C)nc3nc(SCC(=O)NCCN4CCCN(S(=O)(=O)c5ccc(C)cc5)CC4)nn3c2C)cc1 | 4 |
| Cc1ccc(Cc2c(C)nc3nc(SCC(=O)NCCN4CCCN(S(C)(=O)=O)CC4)nn3c2C)cc1 | 1240 |
| Cc1ccc(Cc2c(C)nc3nc(SCC(=O)NCCN4CCNCC4)nn3c2C)cc1 | 2 |
| Cc1ccc(Cc2c(C)nc3nc(SCC(=O)NCCN4CCN(Cc5ccc(F)cc5)CC4)nn3c2C)cc1 | 32 |
| Cc1ccc(Cc2c(C)nc3nc(SCC(=O)NCCN4CCN(CCc5ccccc5)CC4)nn3c2C)cc1 | 294 |

Source: PubChem BioAssay AID651575 (The Scripps Research Institute Molecular Screening Center, 2012)
